Data taken from ChEMBL document CHEMBL4229573, “Discovery of Quinazolines That Activate SOS1-Mediated Nucleotide Exchange on RAS” (ACS Med Chem Lett, 2018).
The source made the active and inactive calls. The calls are words filed in the database; no cut-off is given here.

Assays:
[1] = target: T1, Son of sevenless homolog 1 (Homo sapiens) (UniProt Q07889); assay: Biphasic activity at SOS1 in human HeLa cells assessed as reduction in ERK1/2 T202/Y204 phosphorylation at 100 uM measured after 30 mins by Western blot analysis; format: cell-based
T1 sequence (whole entry): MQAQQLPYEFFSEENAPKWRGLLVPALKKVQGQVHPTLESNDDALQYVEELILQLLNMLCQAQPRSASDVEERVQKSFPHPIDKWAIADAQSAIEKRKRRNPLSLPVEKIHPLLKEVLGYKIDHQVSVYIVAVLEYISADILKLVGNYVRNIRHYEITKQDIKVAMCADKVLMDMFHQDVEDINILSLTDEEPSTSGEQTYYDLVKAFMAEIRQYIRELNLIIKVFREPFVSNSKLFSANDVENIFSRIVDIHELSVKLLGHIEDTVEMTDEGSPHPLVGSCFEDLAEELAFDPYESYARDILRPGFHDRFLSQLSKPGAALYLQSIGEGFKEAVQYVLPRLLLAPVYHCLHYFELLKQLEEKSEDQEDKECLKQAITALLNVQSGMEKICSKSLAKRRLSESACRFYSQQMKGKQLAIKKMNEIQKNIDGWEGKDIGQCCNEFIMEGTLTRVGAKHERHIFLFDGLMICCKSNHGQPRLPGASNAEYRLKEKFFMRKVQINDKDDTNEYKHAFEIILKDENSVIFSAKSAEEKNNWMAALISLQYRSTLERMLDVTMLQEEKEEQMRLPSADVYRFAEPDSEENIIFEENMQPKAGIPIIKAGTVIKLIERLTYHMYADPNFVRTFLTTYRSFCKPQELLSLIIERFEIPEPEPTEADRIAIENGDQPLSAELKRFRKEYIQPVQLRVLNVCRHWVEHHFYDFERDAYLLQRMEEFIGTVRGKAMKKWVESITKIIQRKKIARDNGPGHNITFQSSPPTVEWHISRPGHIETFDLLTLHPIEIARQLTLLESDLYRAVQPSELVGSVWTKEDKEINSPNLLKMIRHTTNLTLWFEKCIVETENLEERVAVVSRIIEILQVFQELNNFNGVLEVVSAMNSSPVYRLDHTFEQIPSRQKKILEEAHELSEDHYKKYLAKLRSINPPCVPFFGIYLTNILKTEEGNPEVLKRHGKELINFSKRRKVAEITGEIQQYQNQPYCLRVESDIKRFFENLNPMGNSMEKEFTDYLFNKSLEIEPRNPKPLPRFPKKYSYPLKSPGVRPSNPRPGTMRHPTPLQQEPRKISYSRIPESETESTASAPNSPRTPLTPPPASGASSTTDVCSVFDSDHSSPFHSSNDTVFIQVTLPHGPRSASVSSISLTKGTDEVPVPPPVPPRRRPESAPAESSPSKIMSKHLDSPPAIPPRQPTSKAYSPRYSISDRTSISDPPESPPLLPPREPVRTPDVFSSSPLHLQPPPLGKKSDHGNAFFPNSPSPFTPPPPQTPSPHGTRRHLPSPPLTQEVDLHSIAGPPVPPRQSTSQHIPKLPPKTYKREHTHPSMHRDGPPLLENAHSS
Procedure, shortened: (§1)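 HeLa cells treated for 30 min with compound at concentrations up to 100 μM. RAS-GTP and ERK1/2 phosphorylated at T202/Y204 were detected by blotting and quantified. EGF (50 ng/mL, 5 min) served as the positive control for pathway activation.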

[2] = target: T1, Son of sevenless homolog 1 (Homo sapiens); assay: Activation of SOS1 in human HeLa cells assessed as effect on ERK1/2 phosphorylation at T202/Y204 residue by measuring […] at 100 uM after 30 mins by Western blot analysis relative to control
[3] = target: T1, Son of sevenless homolog 1 (Homo sapiens); assay: Activation of SOS1 in human HeLa cells assessed as effect on ERK1/2 phosphorylation at T202/Y204 residue by measuring […] at 3.1 uM after 30 mins by Western blot analysis relative to control; format: cell-based; procedure, shortened: as §1
[4] = target: T1, Son of sevenless homolog 1 (Homo sapiens); assay: Activation of SOS1 in human HeLa cells assessed as effect on RAS-GTP levels by measuring […] at 3.1 uM after 30 mins by active RAS pull-down assay relative to control; format: cell-based; procedure, shortened: as §1
[5] = target: T1, Son of sevenless homolog 1 (Homo sapiens); assay: Activation of SOS1 in human HeLa cells assessed as effect on RAS-GTP levels by measuring […] at 50 uM after 30 mins by active RAS pull-down assay relative to control; format: cell-based; procedure, shortened: as §1
[6] = target: T1, Son of sevenless homolog 1 (Homo sapiens); assay: Activation of SOS1 in human HeLa cells assessed as effect on ERK1/2 phosphorylation at T202/Y204 residue by measuring […] at 6.3 uM after 30 mins by Western blot analysis relative to control; format: cell-based; procedure, shortened: as §1
[7] = target: T1, Son of sevenless homolog 1 (Homo sapiens); assay: Activation of SOS1 in human HeLa cells assessed as effect on RAS-GTP levels by measuring […] at 12.5 uM after 30 mins by active RAS pull-down assay relative to control; format: cell-based; procedure, shortened: as §1
[8] = target: T1, Son of sevenless homolog 1 (Homo sapiens); assay: Activation of SOS1 in human HeLa cells assessed as effect on RAS-GTP levels by measuring […] at 25 uM after 30 mins by active RAS pull-down assay relative to control; format: cell-based; procedure, shortened: as §1
[9] = target: T1, Son of sevenless homolog 1 (Homo sapiens); assay: Activation of SOS1 in human HeLa cells assessed as effect on ERK1/2 phosphorylation at T202/Y204 residue by measuring […] at 25 uM after 30 mins by Western blot analysis relative to control; format: cell-based; procedure, shortened: as §1
[10] = target: T1, Son of sevenless homolog 1 (Homo sapiens); assay: Activation of SOS1 in human HeLa cells assessed as effect on RAS-GTP levels by measuring […] at 6.3 uM after 30 mins by active RAS pull-down assay relative to control; format: cell-based; procedure, shortened: as §1
[11] = target: T1, Son of sevenless homolog 1 (Homo sapiens); assay: Activation of SOS1 in human HeLa cells assessed as effect on RAS-GTP levels by measuring […] at 100 uM after 30 mins by active RAS pull-down assay relative to control; format: cell-based; procedure, shortened: as §1
[12] = target: T1, Son of sevenless homolog 1 (Homo sapiens); assay: Activation of SOS1 in human HeLa cells assessed as effect on ERK1/2 phosphorylation at T202/Y204 residue by measuring […] at 12.5 uM after 30 mins by Western blot analysis relative to control; format: cell-based; procedure, shortened: as §1
[13] = target: T1, Son of sevenless homolog 1 (Homo sapiens); assay: Activation of SOS1 in human HeLa cells assessed as effect on ERK1/2 phosphorylation at T202/Y204 residue by measuring […] at 50 uM after 30 mins by Western blot analysis relative to control; format: cell-based; procedure, shortened: as §1
[14] = target: Mitogen-activated protein kinase 3 (Homo sapiens) (UniProt P27361); assay: Inhibition of human ERK1 using myelin basic protein as substrate measured in presence of [gamma33P]ATP
Sequence of Mitogen-activated protein kinase 3 (Homo sapiens) (P27361 whole entry): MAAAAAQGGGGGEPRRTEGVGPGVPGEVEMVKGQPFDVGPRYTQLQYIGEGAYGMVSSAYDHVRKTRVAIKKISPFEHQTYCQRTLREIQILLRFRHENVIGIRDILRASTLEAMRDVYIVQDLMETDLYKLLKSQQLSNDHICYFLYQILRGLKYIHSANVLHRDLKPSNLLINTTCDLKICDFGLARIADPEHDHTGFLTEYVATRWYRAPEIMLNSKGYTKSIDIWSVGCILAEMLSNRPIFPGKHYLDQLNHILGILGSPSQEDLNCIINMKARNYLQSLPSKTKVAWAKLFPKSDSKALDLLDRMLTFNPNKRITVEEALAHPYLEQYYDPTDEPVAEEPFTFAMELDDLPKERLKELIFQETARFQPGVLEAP

[15] = target: Mitogen-activated protein kinase 1 (Homo sapiens) (UniProt P28482); assay: Inhibition of human ERK2 using myelin basic protein as substrate measured in presence of [gamma33P]ATP
Sequence of Mitogen-activated protein kinase 1 (Homo sapiens) (P28482 whole entry): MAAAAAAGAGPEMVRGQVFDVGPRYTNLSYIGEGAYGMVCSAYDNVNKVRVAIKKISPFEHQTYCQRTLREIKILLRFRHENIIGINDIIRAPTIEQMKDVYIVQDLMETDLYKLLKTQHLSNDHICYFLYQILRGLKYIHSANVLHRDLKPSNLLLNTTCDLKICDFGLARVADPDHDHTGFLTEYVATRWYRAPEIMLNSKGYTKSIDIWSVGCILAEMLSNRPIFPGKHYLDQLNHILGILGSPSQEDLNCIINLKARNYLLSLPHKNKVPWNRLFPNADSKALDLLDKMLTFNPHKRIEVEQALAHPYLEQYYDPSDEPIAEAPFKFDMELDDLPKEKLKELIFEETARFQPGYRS

SMILES	Activity [1]	fold change (FC) [2]	fold change (FC) [3]	fold change (FC) [4]	fold change (FC) [5]	fold change (FC) [6]	fold change (FC) [7]	fold change (FC) [8]	fold change (FC) [9]	fold change (FC) [10]	fold change (FC) [11]	fold change (FC) [12]	fold change (FC) [13]	inhibition [14]	inhibition [15]
CC[C@H](Nc1nc(Nc2ccc(F)c(Cl)c2)nc2ccccc12)C1CC1	inactive														
C[C@@H](Nc1nc(Nc2ccc(F)c(Cl)c2)nc2c(CCN)cccc12)C1CC1		0.44	1.11	1.22	1.61	1.82	0.97	1.58	1.87	1.64	1.66	1.59	1.18		
CC[C@@H](Nc1nc(Nc2ccc(F)c(Cl)c2)nc2ccccc12)C1CCC1	inactive														
C[C@@H](Nc1nc(Nc2ccc(F)c(Cl)c2)nc2ccccc12)C1CCC1	inactive														
C[C@@H](Nc1nc(Nc2ccc(F)c(Cl)c2)nc2c(CN)cccc12)C1CC1		0.59	1.05	1.15	1.14	0.94	0.98	1.18	2.52	1.39	1.54	1.83	2.43		
CC(C)C[C@@H](Nc1nc(Nc2ccc(F)c(Cl)c2)nc2ccccc12)C1CC1	inactive														
C[C@@H](Nc1nc(Nc2ccc(F)c(Cl)c2)nc2c(C3=CCNCC3)cccc12)C1CC1		0.58	1.43	1.41	1.56	1.29	1.72	1.6	1.98	1.08	1.51	1.98	1.16		
C[C@@H](Nc1nc(Nc2ccc(F)c(Cl)c2)nc2ccccc12)C1CC1		4.01	1.16	0.95	1.26	1.03	0.53	0.69	1.61	0.85	1.39	1.67	3.68	inactive	inactive
Clc1cc(Cl)cc(Nc2nc(NCc3ccco3)c3ccccc3n2)c1	inactive														
